Paper PMC6071920 (MedChemComm, 2016)
Values joined by “and” are separate entries in the source; they are usually repeats but may differ in a detail not shown here. Identical values can stand only once. Like-named read-outs stand apart in the source and are kept apart here.

Legend:
TSPO [1] = conditions: read-out: Ki for the TSPO; cited from earlier work
TSPO A147T [2] = format: binding, human; conditions: fold discrimination (loss of affinity at TSPO A147T versus TSPO WT)
TSPO WT = TSPO WT (Homo sapiens, UniProt P30536, T147A); format: binding; conditions: 3b versus 3a; 4b versus 4a
TSPO A147T [3] = molecular target: TSPO A147T (Homo sapiens, UniProt P30536); format: binding
[4] = test system: TSPO WT over-expressing 293T cells; assay: Proliferation; format: cell-based, human; conditions: 48 h, BrdU ELISA
In short: (§1)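 Clonally selected 293T cells, lentivirally transduced with human TSPO WT or A147T, puromycin-selected, grown in DMEM with 10% FBS, 100 U ml−1 penicillin/streptomycin and 2 mM glutamine. BrdU labelled at 37 °C for 4 h, then detected by BrdU ELISA. Stopped with 1 M sulfuric acid and read at 450 nm. Normalised to vehicle controls; one-way ANOVA with Dunnett's test.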

[5] = test system: TSPO A147T over-expressing 293T cells; assay: Proliferation; format: cell-based, human; conditions: 48 h, BrdU ELISA
In short: as §1

TSPO [6] = conditions: cited from earlier work; for Fold reduction of affinity in LABs compared to HABs: brain tissue or lymphocytes
rat TSPO = conditions: read-out: Affinity commonly reported at the rat TSPO; cited from earlier work
[7] = cited from earlier work

Sequence of TSPO A147T (Homo sapiens, UniProt P30536) (P30536 whole entry, stated change not applied): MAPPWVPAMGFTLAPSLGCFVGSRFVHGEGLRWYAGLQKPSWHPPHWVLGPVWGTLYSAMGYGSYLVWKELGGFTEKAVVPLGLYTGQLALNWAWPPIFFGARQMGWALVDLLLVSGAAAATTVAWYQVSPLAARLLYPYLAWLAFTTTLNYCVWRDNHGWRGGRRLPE
Sequence of TSPO WT (P30536 whole entry T147A): as the sequence (P30536 whole entry, stated change not applied) above, with T147A counted along it

NC(=O)c1nc(-c2ccccc2)c2ccccc2n1 [4-phenyl quinazoline-2-carboxamide]
Ki (TSPO [1]): 0.5 nM

CCN(CC)C(=O)Cn1c2ccccc2c2ccccc21 [Compound 3a, 2-(9H-Carbazol-9-yl)-N,N-diethylacetamide]
TSPO A147T Ki/TSPO WT Ki (TSPO A147T [2]): 6

CCN(Cc1ccccc1)C(=O)Cn1c2ccccc2c2ccccc21 [Compound 3b, N-Benzyl-2-(9H-carbazol-9-yl)-N-ethylacetamide]
Fold lower affinity at TSPO WT than the N,N-diethylamide analogue (TSPO WT): 3 ×
Fold reduction in TSPO A147T affinity compared to 3a (TSPO A147T [3]; 3b versus 3a): 2.6 ×
Effect on proliferation at 100 μM, TSPO WT cells [4]: did not significantly affect proliferation
Effect on proliferation at 100 μM, TSPO A147T cells [5]: did not significantly affect proliferation

CCN(CC)C(=O)Cn1c2ccccc2c2cc(Br)ccc21 [Compound 4a, 2-(3-Bromo-9H-carbazole-9-yl)-N,N-diethylacetamide]
TSPO A147T Ki/TSPO WT Ki (TSPO A147T [2]): 5

CCN(CC)C(=O)Cn1c2ccccc2c2cc(-c3ccccc3)ccc21 [Compound 5a, N,N-Diethyl-2-(3-phenyl-9H-carbazole-9-yl)acetamide]
TSPO A147T Ki/TSPO WT Ki (TSPO A147T [2]): 5- to 6

CCN(CC)C(=O)Cn1c2ccccc2c2cc(-c3ccc(OC)cc3)ccc21 [Compound 5c, N,N-Diethyl-2-(3-(4-methoxyphenyl)-9H-carbazole-9-yl)acetamide]
Fold improved (higher) affinity at TSPO A147T than the comparator analogue (TSPO A147T [3]; 4b versus 4a, 5c versus 3a): 2 ×

CCN(CC)C(=O)Cc1c(-c2ccc(OC)cc2)nn2c(C)cc(C)nc12 [DPA-713]
Effect on proliferation at 100 μM, TSPO WT cells [4]: did not significantly affect proliferation
Effect on proliferation at 100 μM, TSPO A147T cells [5]: did not significantly affect proliferation

COc1ccccc1CN(C(C)=O)c1cnccc1Oc1ccccc1 [PBR-28]
Fold reduction of affinity in LABs compared to HABs (TSPO [6]): 55 fold

CCC(C)N(C)C(=O)c1cc2ccccc2c(-c2ccccc2Cl)n1 (centres unmarked) [PK 11195]
Ki (rat TSPO): 0.7 to 18 nM
In vivo bioavailability [7]: poor in vivo bioavailability

CCN(Cc1ccccc1)C(=O)Cn1c(=O)n(C)c2cnc(-c3ccccc3)nc21 [XBD-173]
TSPO A147T Ki/TSPO WT Ki (TSPO A147T [2]): 5 and 5- to 6
Fold reduction of affinity in LABs compared to HABs (TSPO [6]): 13 fold
Ki (TSPO [6]; read-out: Affinity at LABs, LAB brain tissue): 30.3 nM
